Compounds with a hit are over-represented: about 1.3% of the library has one in this group of screens.
NSD2 inh = NSD2 histone methyltransferase inhibitors, primary screen, biochemical, AlphaScreen, single concentration, set 2. Histone-lysine N-methyltransferase NSD2 (Homo sapiens), O96028. NSD2 peptide methylation, 120 min. inhibition, % at 12.5 µM. 0.54% of 310,000 active. AID 743445, 2014; in the data active = inhibition above about 50%
Casp6 inh = human caspase-6 inhibitors, primary screen, biochemical, VEID-R110 fluorescence, single point, set 2; P55212; purified caspase-6, Z-VEID-R110 cleavage fluorescence; inhibition, % at 12.5 µM; 0.53% of 350,000 active; AID 686996, 2013;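 active = mean inhibition across replicates at least about 35%, with every replicate also reaching that limit, limit read from the data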
Target sequence (P55212 24-179 limits assumed): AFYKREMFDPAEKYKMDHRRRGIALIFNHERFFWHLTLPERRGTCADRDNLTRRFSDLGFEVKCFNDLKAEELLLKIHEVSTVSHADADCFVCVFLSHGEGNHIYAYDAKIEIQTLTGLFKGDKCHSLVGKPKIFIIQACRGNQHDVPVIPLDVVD
Target sequence (P55212 194-293 limits assumed): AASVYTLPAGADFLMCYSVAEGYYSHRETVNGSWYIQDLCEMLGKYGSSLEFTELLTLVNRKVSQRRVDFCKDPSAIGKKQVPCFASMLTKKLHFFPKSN
TDP2 inh = human TDP2 enzyme inhibitors, primary screen, biochemical, epi absorbance, recombinant enzyme. Tyrosyl-DNA phosphodiesterase 2 (Homo sapiens), O95551. T5PNP hydrolysis, p-nitrophenol absorbance 415 nm. inhibition, % at 12.8 µM. 0.34% of 370,000 active. AID 720702, 2013;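 active = inhibition above the mean of all tested compounds plus 3 SD, set per campaign, cut at about 25% in these data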
Target sequence (O95551 whole entry, looked up): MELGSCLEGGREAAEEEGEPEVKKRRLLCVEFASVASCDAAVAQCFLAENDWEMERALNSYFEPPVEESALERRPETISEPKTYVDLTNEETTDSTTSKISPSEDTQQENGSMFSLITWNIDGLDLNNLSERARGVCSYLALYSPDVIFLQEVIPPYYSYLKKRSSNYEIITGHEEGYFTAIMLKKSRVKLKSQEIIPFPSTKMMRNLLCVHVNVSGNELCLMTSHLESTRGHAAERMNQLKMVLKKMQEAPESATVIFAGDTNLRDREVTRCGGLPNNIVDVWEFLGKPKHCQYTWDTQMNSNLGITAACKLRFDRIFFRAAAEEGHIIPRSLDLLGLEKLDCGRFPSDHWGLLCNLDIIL
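Test system: Human TDP2 enzyme | Reagent: 5 mM T5PNP | Compound dosing: 12.8 µM single point, 1% DMSO | Incubation: Enzyme reaction with compound for 2 h at 37 °C | Technique: p-Nitrophenol epi absorbance | Read-out: % inhibition relative to enzyme-containing and enzyme-free wells | Benchmarks: High control without enzyme, low control DMSO plus TDP2 | Replicates: Singlicate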
LEDGF integ inh = blockers of LEDGF/p75-dependent integrase strand transfer – biochemical, TR-FRET, high throughput, primary screen; HIV-1 integrase (with human LEDGF/p75); TR-FRET IN-LEDGF/p75 DNA integration, Eu/Cy5; inhibition, % at 3.7 µM; 0.64% of 370,000 active; AID 743269, 2014;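 active = inhibition above the screen-wide mean plus 3 SD, cut at about 13% in these data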;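 also: signal is the Cy5 over europium emission ratio at 671 and 618 nm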
UCH37 inh = inhibitors of human UCH37 deubiquitinase, primary screen, biochemical, Ub-AMC cleavage, fluorescence | Ubiquitin carboxyl-terminal hydrolase isozyme L5 (Homo sapiens), Q9Y5K5 | AID 588478, 2011 | 0.33% of 330,000 active | inhibition, % (no concentration beside the values) | purified proteasome/UCH37;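 active = mean inhibition over replicate wells above about 20%, limit read from the data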
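Schedule: 30 min plus 25 min, room temperature / Material: human UCH37 within purified proteasomes / Technique: AMC fluorescence intensity at 355/460 nm / Buffer or medium: pH 7.4 Tris-HCl (50 mM) with ovalbumin, ATP-MgCl2, DTT / Controls: wells without proteasome as full block, compound-free enzyme plus substrate as uninhibited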
TDP2 confirm = human TDP2 enzyme inhibitors, retest, confirmation, biochemical, epi absorbance, recombinant enzyme. shares compounds with TDP2 inh. absorbance read-out. inhibition, % at 12.8 µM. 22% of 1,100 active. AID 743263, 2014; in the data active = inhibition above about 25%
Numbers stand for hits; 0 = inactive; - = no result given.

SMILES	NSD2 inh	Casp6 inh	TDP2 inh	LEDGF integ inh	UCH37 inh	TDP2 confirm
CN1C(=O)NC(c2ccccc2[N+](=O)[O-])C2=C1CC(C)(C)CC2=O (configuration not stated)	0	0	31	0	0	0
CCN(CC)CCNc1cc(C)c(C#N)c2nc3ccccc3n12	0	0	0	0	-	-
COC(=O)[C@]12CCCCC=C1N(Cc1cccc3ccccc13)C(=O)[C@H](CC(=O)N1CCC(c3ccccc3)CC1)C2	-	0	0	0	-	-
Cc1ccc(Nc2nc(N)nc(CN3CCCCCC3)n2)c(C)c1	-	-	38	0	0	0
O=C(C=Cc1ccc2c(c1)OCO2)c1ccccc1	0	0	0	0	0	-
CN1CCC(C)(C(=O)Nc2cccc(Oc3ccccc3)c2)C1 (configuration not stated)	0	0	81.4	0	-	0
COc1cc(O)c(NC(C)=O)c2nonc12	0	0	48.3	0	0	0
Cc1cc2ccccc2c(=O)[nH]1	-	-	0	0	0	-
CCSc1ncc(C=NNc2ccc(F)cc2)n1C	-	-	-	-	0	-
O=C(c1cccc(S(=O)(=O)N2CCN(c3ccccc3)CC2)c1)N1CCN(c2ccccc2O)CC1	0	0	28.7	0	0	0
Nc1c(C(=O)Nc2ccccc2F)sc2nc(-c3ccco3)ccc12	0	-	0	0	0	-
Nc1nonc1-n1nnc(C(=O)NN=Cc2cccc(Cl)c2)c1CSc1ccc(Cl)cc1	-	-	-	-	0	-
Cc1ccsc1C=NNC(=O)CSCc1ccc(Cl)cc1	-	-	-	-	0	-
O=C(CCC(=O)Nc1ccc(F)cc1)NN=Cc1c[nH]c2ccccc12	-	-	-	-	0	-
COc1cc(C=NNC(=S)NC(C)C)ccc1OCC(=O)Nc1c(C)cc(C)cc1C	-	-	-	-	0	-
Cc1ccc(S(=O)(=O)/N=C2\C=C(Nc3cccc(C(=O)O)c3)C(=O)c3ccccc32)c(C)c1	117.1	99.6	61.9	0	-	70.5
COc1ccc(C=NNc2cc(C)nc(-n3nc(C)cc3C)n2)cc1	-	-	-	-	0	-
CC(C)CNC(=S)NNC(=O)c1ccc2c(c1)OCO2	0	-	0	0	0	-
COc1ccc(CNS(=O)(=O)c2cc(-c3cc(C)no3)ccc2C)cc1OC	0	0	0	0	0	-
CCCOc1ccc(NC(=O)C2CC(=O)N/C(=N/N=C(C)CCc3ccc4c(c3)OCO4)S2)cc1 (configuration not stated)	-	-	-	-	0	-
COc1cc(C2C(C#N)=C(N)Oc3n[nH]c(-c4cccs4)c32)cc(OC)c1O (configuration not stated)	0	0	37.1	0	0	0
CC(=NNC(=O)Cc1ccc(Br)cc1)c1cccnc1	-	-	-	-	0	-
CCn1cc(C(=O)Nc2ncccc2O)c(=O)c2cc(F)c(N3CCN(C(=O)c4ccco4)CC3)cc21	0	0	28	0	0	0
COc1cc(C=NNC(=O)c2ccc(C)nc2)cc([N+](=O)[O-])c1O	-	-	-	-	0	-
COc1cc2c(c(OC)c1O)C(=O)CO2	0	0	25	0	0	0
SMILES	NSD2 inh	Casp6 inh	TDP2 inh	LEDGF integ inh	UCH37 inh	TDP2 confirm
Cc1ccc(S(=O)(=O)/N=C2\C=C(NS(=O)(=O)c3ccccc3)C(=O)c3ccccc32)c(C)c1	0	0	0	0	-	-
CC(CCc1ccccc1)NC(=O)CNC(=O)N1CC(=O)Nc2ccccc21 (configuration not stated)	0	0	25.1	0	0	0
CC(=O)Nc1ccc(/C=C2\CCc3ccccc3C2=O)cc1	0	0	26.0	0	0	0
Cn1c(-c2cc3c(C(F)(F)F)nn(C)c3s2)n[nH]c1=S	0	-	0	0	0	-
Nc1ccc(C(=O)NN=Cc2ccccc2)cc1	-	-	-	-	0	-
Cc1cc(-c2ccc(C)c(S(=O)(=O)NCc3ccc(OC(C)C)cc3)c2)on1	0	0	31.6	0	0	0
CC(=O)Nc1nc2cc([N+](=O)[O-])ccc2s1	-	0	34.9	0	0	0
O=C(NN=Cc1ccc(Br)s1)c1ccccc1[N+](=O)[O-]	-	-	-	-	0	-
COC(=O)c1noc(C)c1-c1ccnn1C(=O)c1ccc(C)cc1	0	0	24.7	0	0	0
CCN(CC)c1ccc2cc(-c3nc(-c4cc5ccccc5oc4=O)cs3)c(=O)oc2c1	-	0	32	0	0	0
Cc1ccc(C2C(C#N)=C(N)Oc3n[nH]c(-c4cccs4)c32)cc1 (configuration not stated)	0	-	31.9	0	0	0
Cc1c(Cc2ccccc2)c(=O)oc2cc(OCC(=O)NCC(O)c3ccccc3)ccc12 (configuration not stated)	0	0	30	0	0	0
CCc1ccc(S(=O)(=O)Nc2ccc(O)c3ccccc23)cc1	0	0	54	0	-	0
CCOC(=O)C(=O)C1=CN(Cc2ccccc2)C=C(C#N)C1	0	0	26.8	0	0	0
COc1ccc(CN2c3cc(S(=O)(=O)N4CCOCC4)ccc3N3CCCC32)cc1 (configuration not stated)	-	-	0	0	0	-
CC(=O)NC(Cc1ccc(F)cc1)C(=O)NC1CCN(C(=O)Nc2ccc(F)cc2)CC1 (configuration not stated)	0	0	25.2	0	0	0
O=C(N/N=C/c1cc(Cl)ccc1O)c1cccnc1	0	0	60	0	-	0
COc1ccc(NC(=O)CN(C)S(=O)(=O)c2ccc(Br)s2)cc1	0	0	24.6	0	0	0
Cc1cc(NC(=O)CSc2nccn2C)n(-c2ccccc2)n1	0	0	26	0	0	0
O=c1[nH]c(NN=Cc2ccc(F)cc2)nc2ccccc12	-	-	-	-	0	-
CCN1CCN(CC(O)COC(c2ccccc2)c2ccccc2C)CC1 (configuration not stated)	0	0	27.5	0	0	0
Cn1cnc(S(=O)(=O)Nc2ccccc2N2CCOCC2)c1	0	0	0	0	0	-
Cn1ccc2c(N3c4ccccc4CCc4ccccc43)cc3c(c21)C1CCC3O1 (configuration not stated)	-	0	28	0	-	0
COc1ccc(OCC(=O)NS(=O)(=O)c2ccccc2)cc1	0	0	29	0	0	0
O=C1c2ccccc2C(=O)N1CCN1CCOCC1	-	0	0	0	0	-
CN(CCOc1ccccc1)CC(=O)Nc1cccc(Br)c1	0	0	32	0	0	0
O=C(Nn1cnnc1)c1ccc([N+](=O)[O-])cc1Cl	0	0	0	0	0	-

Compound activity: PubChem, several laboratories
